Values without a mark were called inactive.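 How the source made its calls, unless noted: active means growth inhibition above 25% in both replicates, a cutoff set 3 SD above the mean; inconclusive means above 25% in only one replicate; inactive means the rest.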
Assay: S. cerevisiae growth inhibition in permissive medium (OD615), pilot counter-assay for S. cerevisiae lifespan shortening project, permissive growth control (AID 705)
Conditions: OD615, 24 h, at 10 µM, hits give high values
Procedure, shortened: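 assay system = Saccharomyces cerevisiae strain carrying genetically modified DeaD replicative-lifespan system | medium = SC raffinose/galactose permissive medium | dosing = 10 µM single dose, 0.25% DMSO | schedule = 24 h compound exposure at 30 °C after 4 h pre-growth | measured by = OD at 615 nm | read-out basis = growth inhibition from lowered OD615 after 24 h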

Point of comparison: `Cc1ccc(-n2nnc3c(=O)n(CC(=O)NCc4ccco4)cnc32)cc1`, growth inhibition -7.22%. Against it:
- Cc1oc(-c2cccs2)nc1CS(=O)CC(=O)NCCCN1CC(C)CC(C)C1 (stereo not given) — lower, -8.47%
- Cc1nc(-c2ccc(S(=O)(=O)N3CCCCCC3)cc2)cs1 — higher, 10.7%
- O=C(CN1CCN(Cc2ccccc2F)C1=O)NCCN1CCOCC1 — higher, -2.78%
- O=C(NCCCN1CCc2ccccc2C1)C1CCN(c2nnc(-n3cccc3)s2)CC1 — higher, 2.54%
- CCOC(=O)N1CCC(NC(=O)c2cc3c(C)nc4ccccc4c3o2)CC1 — lower, -14.7%
- Cn1c(N)c(C(=O)COC(=O)Cc2ccsc2)c(=O)n(C)c1=O — lower, -10.1%
- NC(=O)C1CCN(C(=O)C2CCN(S(=O)(=O)c3ccccc3)CC2)CC1 — higher, -2.18%
- COc1ccc(OC)c2[nH]c(=O)c(CCNC(=O)c3cc4ccccc4o3)cc12 — higher, -6.5%
- Cc1ccc2cc(-c3noc(C4CCCO4)n3)c(=O)[nH]c2c1 (stereo not given) — lower, -12.5%
- CCCCCn1c(N2CCC(Cc3ccccc3)CC2)nc2c1c(=O)[nH]c(=O)n2C — lower, -14.9%
- COC(=O)c1[nH]c2cc(OC)ccc2c1NC(=O)c1ccc2c(c1)OCO2 — lower, -9.79%
- Cc1ccccc1NC(=O)c1ccc(S(=O)(=O)N(C)C)cc1 — lower, -9.3%
- Cc1cccc(NC(=O)NCCN2C(=O)C3C4C=CC(C4)C3C2=O)c1 (stereo not given) — lower, -11.4%
- COc1ccc(C2C=C(c3ccc(C)c(C)c3)Nc3ncnn32)c(OC)c1OC (stereo not given) — higher, -5.12%
- COc1ccc(NC(=O)c2nc3nc(C)cc(C(F)F)n3n2)cc1OC — lower, -10.9%
- O=C(CC1(O)C(=O)Nc2ccccc21)c1ccccc1 (stereo not given) — higher, 1.47%
- CCOC(=O)N1CCN(C(=O)c2cc3cc(Br)ccc3oc2=O)CC1 — higher, -3.99%
- COc1ccc(OC)c(C2CC(=O)N3CN(c4cccc(Cl)c4C)CSC3=C2C#N)c1 (stereo not given) — higher, 2.17%
- CSC1=NCCN1C(=O)C(C)Oc1ccccc1 (stereo not given) — higher, 1.44%
- COc1ccc(OC)c(N(CC(=O)O)S(=O)(=O)c2ccc(OC)c(OC)c2)c1 — higher, -2.7%
- CCC(=O)c1cc2c(cc1NC(=O)c1cccs1)OCCO2 — higher, -5.85%
- CCn1c(C2CC(=O)N(c3ccc(C)c(C)c3)C2)nc2ccccc21 (stereo not given) — higher, -6.54%
- C=COCCn1c(-c2nonc2N)nc2ccccc21 — higher, -6.54%
- O=C(NC1CCCCC1)C(c1ccccc1)N1CCC2(CC1)OCCO2 (stereo not given) — higher, 0.86%
- CCCCNc1cc(=O)n(C)c(=O)[nH]1 — lower, -12.2%
- CC1Cn2c(nnc2-c2cccc(N)c2)S1 (stereo not given) — higher, 1.06%
- Cc1nnc(NC(=O)CSc2nnc(Cc3cccn3C)n2-c2cccc(C(F)(F)F)c2)s1 — higher, -1.29%
- CCc1c(C)nc(SCC(=O)Nc2ccc(Br)cc2)[nH]c1=O — lower, -11.9%
- CCc1nnc(NC(=O)C2Cc3ccccc3C(=O)O2)s1 (stereo not given) — lower, -13.9%
- CCOCCn1c(CN(Cc2ccccc2)Cc2ccccc2)nc2c1c(=O)n(C)c(=O)n2C — higher, 0.79%
- COc1ccccc1-c1cc(N)n(S(=O)(=O)c2ccc(F)c(C)c2)n1 — lower, -9.16%
- O=C(O)[C@@H](c1ccccc1)N1Cc2ccccc2C1=O — higher, 2.66%
- O=C(NCc1cccs1)c1cnc2sccn2c1=O — lower, -9.93%
- CC(C)(C)OC(=O)N1CCC(C(N)=O)CC1 — higher, -1.93%
- Cc1ccc(C2CC(c3ccccc3C)n3nc(N)nc3N2)cc1 (stereo not given) — higher, 0.605%
- COC(=O)C1CCN(C(c2ccc(OC)c(OC)c2)c2sc3nc(C)nn3c2O)CC1 (stereo not given) — higher, 7.23%
- CCOc1ccc(Oc2nc(NCC(C)C)nc(OC)n2)nn1 — lower, -8.33%
- OC(COc1ccc2ccccc2c1)CN1CCN(c2ccc(F)cc2)CC1 (stereo not given) — higher, 3.06%
- Cc1ccc(O)c(NC(=O)CCC2CCCCC2)c1 — higher, -1.6%

Assay: S. cerevisiae growth inhibition in restrictive medium, OD615, pilot screen, restrictive growth control, yeast lifespan reduction project (AID 706;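 active means growth inhibition above a set limit, 3 SD over mean compound inhibition, in both replicates, cut at about 43% in these data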;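 further: modified DeaD lifespan yeast strain shifted to restrictive glucose medium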)
Conditions: OD615, 48 h, at 10 µM, hits give high values
Procedure, shortened: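 Buffer or medium: CSMM-D glucose medium. Material: genetically modified Saccharomyces cerevisiae, DeaD replicative lifespan assay strain. Times: 48 h compound exposure at 30 °C. Measured by: optical density at 615 nm.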

Point of comparison: `Cc1ccc(O)c(NC(=O)CCC2CCCCC2)c1`, growth inhibition 1.04%. Against it:
- Cc1oc(-c2cccs2)nc1CS(=O)CC(=O)NCCCN1CC(C)CC(C)C1 (stereo not given) — lower, -12.7%
- Cc1nc(-c2ccc(S(=O)(=O)N3CCCCCC3)cc2)cs1 — higher, 2.95%
- O=C(CN1CCN(Cc2ccccc2F)C1=O)NCCN1CCOCC1 — higher, 5.44%
- O=C(NCCCN1CCc2ccccc2C1)C1CCN(c2nnc(-n3cccc3)s2)CC1 — lower, -1.29%
- CCOC(=O)N1CCC(NC(=O)c2cc3c(C)nc4ccccc4c3o2)CC1 — lower, -11.2%
- Cn1c(N)c(C(=O)COC(=O)Cc2ccsc2)c(=O)n(C)c1=O — lower, -0.56%
- NC(=O)C1CCN(C(=O)C2CCN(S(=O)(=O)c3ccccc3)CC2)CC1 — higher, 12.3%
- COc1ccc(OC)c2[nH]c(=O)c(CCNC(=O)c3cc4ccccc4o3)cc12 — lower, -3.6%
- Cc1ccc2cc(-c3noc(C4CCCO4)n3)c(=O)[nH]c2c1 (stereo not given) — lower, -7.12%
- CCCCCn1c(N2CCC(Cc3ccccc3)CC2)nc2c1c(=O)[nH]c(=O)n2C — lower, -29.9%
- COC(=O)c1[nH]c2cc(OC)ccc2c1NC(=O)c1ccc2c(c1)OCO2 — lower, -13.4%
- Cc1ccccc1NC(=O)c1ccc(S(=O)(=O)N(C)C)cc1 — lower, -2.52%
- Cc1cccc(NC(=O)NCCN2C(=O)C3C4C=CC(C4)C3C2=O)c1 (stereo not given) — higher, 8.84%
- COc1ccc(C2C=C(c3ccc(C)c(C)c3)Nc3ncnn32)c(OC)c1OC (stereo not given) — higher, 11.7%
- COc1ccc(NC(=O)c2nc3nc(C)cc(C(F)F)n3n2)cc1OC — lower, -6.71%
- O=C(CC1(O)C(=O)Nc2ccccc21)c1ccccc1 (stereo not given) — lower, -8.37%
- CCOC(=O)N1CCN(C(=O)c2cc3cc(Br)ccc3oc2=O)CC1 — lower, -17.6%
- COc1ccc(OC)c(C2CC(=O)N3CN(c4cccc(Cl)c4C)CSC3=C2C#N)c1 (stereo not given) — higher, 13.8%
- Cc1ccc(-n2nnc3c(=O)n(CC(=O)NCc4ccco4)cnc32)cc1 — higher, 2.02%
- CSC1=NCCN1C(=O)C(C)Oc1ccccc1 (stereo not given) — lower, -0.77%
- COc1ccc(OC)c(N(CC(=O)O)S(=O)(=O)c2ccc(OC)c(OC)c2)c1 — lower, -11.1%
- CCC(=O)c1cc2c(cc1NC(=O)c1cccs1)OCCO2 — lower, -7.54%
- CCn1c(C2CC(=O)N(c3ccc(C)c(C)c3)C2)nc2ccccc21 (stereo not given) — higher, 1.06%
- C=COCCn1c(-c2nonc2N)nc2ccccc21 — lower, -3.9%
- O=C(NC1CCCCC1)C(c1ccccc1)N1CCC2(CC1)OCCO2 (stereo not given) — higher, 6.33%
- CCCCNc1cc(=O)n(C)c(=O)[nH]1 — lower, -4.46%
- CC1Cn2c(nnc2-c2cccc(N)c2)S1 (stereo not given) — higher, 14.3%
- Cc1nnc(NC(=O)CSc2nnc(Cc3cccn3C)n2-c2cccc(C(F)(F)F)c2)s1 — higher, 13.7%
- CCc1c(C)nc(SCC(=O)Nc2ccc(Br)cc2)[nH]c1=O — lower, 0.39%
- CCc1nnc(NC(=O)C2Cc3ccccc3C(=O)O2)s1 (stereo not given) — lower, -14.9%
- CCOCCn1c(CN(Cc2ccccc2)Cc2ccccc2)nc2c1c(=O)n(C)c(=O)n2C — higher, 12.6%
- COc1ccccc1-c1cc(N)n(S(=O)(=O)c2ccc(F)c(C)c2)n1 — lower, -5.82%
- O=C(O)[C@@H](c1ccccc1)N1Cc2ccccc2C1=O — lower, -13.5%
- O=C(NCc1cccs1)c1cnc2sccn2c1=O — higher, 18%
- CC(C)(C)OC(=O)N1CCC(C(N)=O)CC1 — lower, 0.2%
- Cc1ccc(C2CC(c3ccccc3C)n3nc(N)nc3N2)cc1 (stereo not given) — lower, -2.86%
- COC(=O)C1CCN(C(c2ccc(OC)c(OC)c2)c2sc3nc(C)nn3c2O)CC1 (stereo not given) — higher, 4.6%
- CCOc1ccc(Oc2nc(NCC(C)C)nc(OC)n2)nn1 — higher, 5.96%
- OC(COc1ccc2ccccc2c1)CN1CCN(c2ccc(F)cc2)CC1 (stereo not given) — lower, -5.26%

From PubChem BioAssay
